Laboratory results: ChEMBL document CHEMBL4152188, “Design, synthesis and biological evaluation of C(4) substituted monobactams as antibacterial agents against multidrug-resistant Gram-negative bacteria” (Eur J Med Chem, 2018)
Values after ≈ are worked out from the molar mass of the structure shown.

How the values were obtained:
Pseudomonas aeruginosa [1] = test: Antibacterial activity against IMP-4 producing Pseudomonas aeruginosa isolate 208247 after 18 hrs in presence of BPL by CLSI broth microdilution method; type: functional; settings: isolate 208247, 18 h
Outline: (§1)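 CLSI broth microdilution against clinical isolates (ESBL E. coli, KPC-2 MDR K. pneumoniae, IMP-4 MDR P. aeruginosa; five per species). Iron limitation: Mueller-Hinton broth supplemented with 16 mg/liter 2,2'-bipyridyl to complex iron and induce iron uptake systems. Read-out: MIC.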

Klebsiella pneumoniae [2] = test: Antibacterial activity against KPC-2 producing Klebsiella pneumoniae isolate 209735 after 18 hrs by CLSI broth microdilution method; type: functional; settings: isolate 209735, 18 h
Pseudomonas aeruginosa [3] = test: Selectivity index, ratio of MIC for against IMP-4 producing Pseudomonas aeruginosa isolate 209471 to MIC for against IMP-4 producing Pseudomonas aeruginosa isolate 209471 in presence of BPL; type: functional
Escherichia coli [4] = test: Selectivity index, ratio of MIC for against extended-spectrum beta-lactamase producing Escherichia coli isolate 212648 to MIC for extended-spectrum beta-lactamase producing Escherichia coli isolate 212648 in presence of BPL; type: functional
Escherichia coli [5] = test: Selectivity index, ratio of MIC for against extended-spectrum beta-lactamase producing Escherichia coli isolate 209285 to MIC for extended-spectrum beta-lactamase producing Escherichia coli isolate 209285 in presence of BPL; type: functional
Escherichia coli [6] = test: Antibacterial activity against extended-spectrum beta-lactamase producing Escherichia coli isolate 209285 after 18 hrs by CLSI broth microdilution method; type: functional; settings: isolate 209285, 18 h
Klebsiella pneumoniae [7] = test: Selectivity index, ratio of MIC for against KPC-2 producing Klebsiella pneumoniae isolate 212423 to MIC for against KPC-2 producing Klebsiella pneumoniae isolate 212423 in presence of BPL; type: functional
Pseudomonas aeruginosa [8] = test: Antibacterial activity against IMP-4 producing Pseudomonas aeruginosa isolate 207272 after 18 hrs by CLSI broth microdilution method; type: functional; settings: isolate 207272, 18 h
Pseudomonas aeruginosa [9] = test: Selectivity index, ratio of MIC for against IMP-4 producing Pseudomonas aeruginosa isolate 208247 to MIC for against IMP-4 producing Pseudomonas aeruginosa isolate 208247 in presence of BPL; type: functional
Escherichia coli [10] = test: Antibacterial activity against extended-spectrum beta-lactamase producing Escherichia coli isolate 208687 after 18 hrs by CLSI broth microdilution method; type: functional; settings: isolate 208687, 18 h
[11] = Intrinsic clearance in human liver microsomes assessed per g protein at 0.1 uM pre-incubated with compound followed by NADPH addition and measured after 60 mins by LC-MS/MS analysis; type: ADME, microsome; settings: 1 h
Outline: (§2)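 Liver microsomes, 0.33 mg/mL microsomal protein, with an NADP+-regenerating system. Test article at 0.1 µM, incubated at 37°C. Samples were taken at 0, 7, 17, 30 and 60 min, and parent compound was measured by MS. Half-life, intrinsic clearance (ml/min/g protein) and MF (%) are derived from parent loss.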

Escherichia coli [12] = test: Antibacterial activity against extended-spectrum beta-lactamase producing Escherichia coli isolate 106342 after 18 hrs in presence of BPL by CLSI broth microdilution method; type: functional; settings: isolate 106342, 18 h; outline: as §1
[13] = Intrinsic clearance in mouse liver microsomes assessed per g protein at 0.1 uM pre-incubated with compound followed by NADPH addition and measured after 60 mins by LC-MS/MS analysis; type: ADME, microsome; settings: 1 h; outline: as §2
Klebsiella pneumoniae [14] = test: Antibacterial activity against KPC-2 producing Klebsiella pneumoniae isolate 209735 after 18 hrs in presence of BPL by CLSI broth microdilution method; type: functional; settings: isolate 209735, 18 h; outline: as §1

| SMILES | MIC (Pseudomonas aeruginosa [1]) [µg/mL] | MIC (Klebsiella pneumoniae [2]) [µg/mL] | Selectivity Index (Pseudomonas aeruginosa [3]) | Selectivity Index (Escherichia coli [4]) | Selectivity Index (Escherichia coli [5]) | MIC (Escherichia coli [6]) [µg/mL] | Selectivity Index (Klebsiella pneumoniae [7]) | MIC (Pseudomonas aeruginosa [8]) [µg/mL] | Selectivity Index (Pseudomonas aeruginosa [9]) | MIC (Escherichia coli [10]) [µg/mL] | CLint [11] [mL/min/g] | MIC (Escherichia coli [12]) [µg/mL] | CLint [13] [mL/min/g] | MIC (Klebsiella pneumoniae [14]) [µg/mL] |
| --- | --- | --- | --- | --- | --- | --- | --- | --- | --- | --- | --- | --- | --- | --- |
| CC(C)C(O/N=C(\C(=O)N[C@@H]1C(=O)N(S(=O)(=O)O)C12CCCC2)c1csc(N)n1)c1cc(=O)c(O)cn1O (stereo partly specified) | 8 | 2 (≈ 3.51 µM) | 1 | 2 | 1 | 0.5 (≈ 0.876 µM) | 4 | 16 (≈ 28 µM) | 2 | 0.5 (≈ 0.876 µM) | 7.76 | 0.25 | 5.59 | 0.25 |
| CC(C)C(O/N=C(\C(=O)N[C@@H]1C(=O)N(S(=O)(=O)O)[C@@H]1COC(N)=O)c1csc(N)n1)c1cc(=O)c(O)cn1O (stereo partly specified) | 4 | 32 (≈ 54.3 µM) | 1 | 4 | 4 | 0.5 (≈ 0.848 µM) | 2 | 8 (≈ 13.6 µM) | 1 | 0.5 (≈ 0.848 µM) | 11.9 | 0.25 | 3.41 | 8 |
| CC(C)C(O/N=C(\C(=O)N[C@@H]1C(=O)N(S(=O)(=O)O)[C@@H]1Cn1cc(COCc2cc(=O)c(O)cn2O)nn1)c1csc(N)n1)c1cc(=O)c(O)cn1O (stereo partly specified) | 4 | 2 (≈ 2.61 µM) | 4 | 2 | 2 | 16 (≈ 20.9 µM) | 8 | 16 (≈ 20.9 µM) | 1 | 16 (≈ 20.9 µM) | 26.2 | 8 | 27.1 | 0.25 |
| CC(C)C(O/N=C(\C(=O)N[C@@H]1C(=O)N(S(=O)(=O)O)[C@@H]1CCl)c1csc(N)n1)c1cc(=O)c(O)cn1O (stereo partly specified) | 8 | 32 (≈ 56.6 µM) | 2 | 4 | 1 | 0.5 (≈ 0.885 µM) | 1 | 8 (≈ 14.2 µM) | 1 | 0.5 (≈ 0.885 µM) | 11.1 | 0.25 | 29 | 8 |
